# hiPSC survival – hiPSC single-cell survival enhancement; ATPlite luminescence; 100% = ROCK inhibitor wells, 0% = DMSO; survival enhancement, % at 20 µM; hit rate 0.044% among 360,000; AID 602274; in the data active = survival enhancement above about 18%;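 also: cells exposed to compounds for 16 hours before the ATP read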
# Rev-erbA mod – modulators of human Rev-erb alpha DNA binding. Rev-erbα–FITC-DNA binding, fluorescence polarization, 90 min. activity, % at 10 µM. hit rate 0.79% among 370,000. AID 1259318;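 active = activity above about 14%, limit read from the data; passing the limit was not always enough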
# Target sequence (P20393 whole entry, looked up): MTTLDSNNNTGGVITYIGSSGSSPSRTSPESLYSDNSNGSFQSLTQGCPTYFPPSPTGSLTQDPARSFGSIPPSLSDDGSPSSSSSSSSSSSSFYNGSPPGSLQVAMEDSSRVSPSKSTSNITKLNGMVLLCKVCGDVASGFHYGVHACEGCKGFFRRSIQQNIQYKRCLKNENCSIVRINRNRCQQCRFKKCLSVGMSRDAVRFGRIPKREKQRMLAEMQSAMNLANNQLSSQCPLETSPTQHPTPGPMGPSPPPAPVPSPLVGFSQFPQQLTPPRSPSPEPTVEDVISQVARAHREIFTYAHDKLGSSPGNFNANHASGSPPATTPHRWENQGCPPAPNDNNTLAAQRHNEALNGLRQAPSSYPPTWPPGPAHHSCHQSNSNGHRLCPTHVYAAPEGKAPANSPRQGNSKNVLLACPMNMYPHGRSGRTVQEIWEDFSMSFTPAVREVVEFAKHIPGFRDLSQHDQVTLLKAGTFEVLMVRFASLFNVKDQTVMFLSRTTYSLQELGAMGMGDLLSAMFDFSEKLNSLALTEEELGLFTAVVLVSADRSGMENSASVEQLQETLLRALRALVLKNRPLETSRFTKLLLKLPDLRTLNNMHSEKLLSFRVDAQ
# PG9 binder – binds the HIV-1 gp120 antibody PG9; AID 624416; hit rate 0.43% among 360,000; inhibition, % at 6.7 µM; TR-FRET gp120-PG9 antibody binding; in the data active = inhibition above about 8.5%
# H9c2 TAG inh – triacylglycerol accumulation inhibition. H9c2 cells, Nile Red lipid (TAG) fluorescence; cells loaded with 200 µM oleic acid. inhibition, % at 12.5 µM. hit rate 0.66% among 230,000;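 active = pattern-corrected inhibition of lipid staining of at least 50% with the nuclear-stain viability signal not falling by more than 50%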
# MIN6 prolif – MIN6 beta-cell proliferation induction | MIN6 cells proliferation, ATPlite luminescence, 48 h; cells starved in 0.2% serum; 100% = growth in 10% serum | proliferation, % at 10 µM | hit rate 0.29% among 330,000 | AID 2380;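 active = compounds whose signal lies at least 3.5 SD above the mean of all wells on their plate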
# T cruzi inh – T. cruzi replication inhibition; T. cruzi beta-gal in NIH3T3, luminescence, 90 h; inhibition, % (test concentration not listed); hit rate 1.4% among 300,000; AID 1885;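 active = mean inhibition across valid replicates above about 55%, limit read from the data; inconclusive = mean below that limit but half or more replicates reach it; inactive = mean below it, under half of replicates reach it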;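 also: signal also drops with host cell toxicity which is not excluded here; higher percent means less beta-gal luminescence so fewer parasites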
#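 Assay system: NIH/3T3 fibroblasts plus reporter T. cruzi. Amount: NIH/3T3 cells, 5,000 per well. Buffer or medium: DMEM, 2% fetal bovine serum. Doses: compound pinned at 50 nL/well, DMSO. Schedule: ≥90 h infection period, 3 h prior cell attachment. Signal: luminescent β-galactosidase signal after 60 min lysis. Read-out: parasite load inhibition, %.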
# A number is an active result; n = inactive; u = inconclusive; x = no result given. Compounds with a hit are over-represented: about 2.9% of the library has one in this group of screens.
SMILES,hiPSC survival,Rev-erbA mod,PG9 binder,H9c2 TAG inh,MIN6 prolif,T cruzi inh
Cc1ccc(/C=C/C(=O)O)cc1S(=O)(=O)NCCCC(=O)O,n,n,n,n,n,n
NC(=S)NN=C(Cc1ccccc1)Cc1ccccc1,n,n,n,n,n,60
CN(C)CCCN(C(=O)c1cccs1)c1nc2cc3c(cc2s1)OCO3,n,n,n,n,n,67
ClC1=C(Cl)C(Cl)=C(Cl)C1=C/C=C/c1ccccc1,n,n,n,n,n,63
Cc1ccc(Nc2ccc([N+](=O)[O-])nc2[N+](=O)[O-])cc1,n,n,n,x,n,62.4
COc1ccc(OC)c2sc(N3CCN(C(=O)c4ccc([N+](=O)[O-])s4)CC3)nc12,n,n,n,n,n,67
CC(C)NC(=O)OC1CC2CC1[C@H]1CCCCN1C2=O (some centres undefined),n,n,n,x,x,x
Clc1ccc(CN(Cc2ccccc2)C(c2cccs2)c2nnnn2C2CCCC2)cc1 (centres undefined),n,n,n,n,n,n
COc1nc(N/N=C/c2cc3c(cc2Br)OCO3)nc(N2CCOCC2)n1,n,n,n,n,n,n
CCNC(=S)NNC(=O)c1ccccn1,n,n,n,x,n,n
COc1cnc(-c2ccccn2)nc1NC(C)C,n,n,n,n,n,77
COc1cccc(CN2C(=O)[C@H]3Cc4c([nH]c5ccccc45)C(C)(C)N3C2=O)c1,n,n,n,n,n,n
CC(C)(C)c1cc(C(=O)Nc2ccc(F)cc2)n(Cc2ccc(F)cc2)n1,n,n,n,n,n,n
Nc1nc(-c2ccccc2)cc(N2CCCCC2)n1,n,n,n,76,n,n
Cc1nnsc1NC(=O)OCCCl,n,x,n,x,n,x
C[n+]1c2n(c3ccccc31)N=C(c1cc(C(C)(C)C)c(O)c(C(C)(C)C)c1)CS2,n,n,n,n,n,61
Cc1ccc2sc(N(CCCN(C)C)C(=O)CN3C(=O)c4ccccc4C3=O)nc2c1C,n,n,n,n,n,57.6
CN1CCN(CCCNC(=O)c2ccc(/C=C3/Sc4ccccc4N(Cc4cccc(Cl)c4)C3=O)cc2)CC1,n,n,n,n,x,58
CCC(C)NCCOCCOc1ccc(Br)cc1 (centres undefined),n,n,n,n,n,66
CC1=NN(c2ccccc2)C(=O)/C1=C\C=C\c1ccccc1,n,n,n,n,n,n
CCOc1ccc(Nc2nc(N)nc(CCl)n2)cc1,n,n,n,72,n,n
COc1nc(NCCN2CCOCC2)nc(Nc2ccccc2)n1,n,n,n,x,n,n
O=C1OCCN1C(=O)[C@H]1[C@H](c2ccc(F)cc2)C(c2cccc(Cl)c2)=NN1c1ccc(Br)cc1,n,n,n,n,x,x
COC(=O)c1ccc(C(=O)N2CCCC(N3CCN(c4ccccc4)CC3)C2)nc1 (centres undefined),n,n,n,x,n,n
CC(C)Cn1c(N)c(C(=O)CSc2nc3ncc(Cl)cc3[nH]2)c(=O)n(C)c1=O,n,n,n,n,n,n
SMILES,hiPSC survival,Rev-erbA mod,PG9 binder,H9c2 TAG inh,MIN6 prolif,T cruzi inh
CC1CCCCN1S(=O)(=O)c1ccc(S(=O)(=O)N(Cc2ccccc2)Cc2ccco2)cc1 (centres undefined),n,n,n,x,n,71
COc1cc(C)c(Br)cc1S(=O)(=O)NCCN1CCOCC1,n,n,n,n,n,n
O=C(NC1CCCC1)c1ccc([N+](=O)[O-])s1,n,n,n,n,n,72
Cc1[nH]n2c(=O)cc(C(C)(C)C)nc2c1-c1ccccc1,n,n,n,n,n,59.0
C=CCOc1ccccc1CNCc1cccnc1,n,n,n,n,n,n
Cc1cnc(NC(=O)CSc2ccccc2)s1,n,n,n,x,n,n
CC1=C(C(=O)Nc2ccccc2F)C(c2ccsc2)C2=C(CC(c3ccccc3)CC2=O)N1 (centres undefined),n,n,n,n,n,56
CCOC(=O)C1(Cc2ccccc2)CCN(Cc2ccc(C)cc2)CC1,x,n,x,x,x,x
c1ccc(CN2CCC(Nc3ncnc4sccc34)CC2)cc1,n,n,n,n,n,n
Cc1nn(C)c(C)c1CN(C)C(=O)C1c2ccccc2Oc2ccccc21,n,n,n,n,n,n
CCOc1ccc(Nc2oc(-c3ccc(Cl)cc3)nc2C#N)cc1,n,n,n,n,n,n
O=C(NC1CCCC1)C(c1ccncc1)N(C(=O)c1csnn1)c1cccc(Cl)c1 (centres undefined),n,n,n,x,n,n
COC(=O)c1cccc(N2C(=O)c3cccnc3C2=O)c1,n,n,n,n,n,n
Cc1ccc(C)c(/C=C/C(=O)c2ccccc(=O)c2O)c1,n,n,n,x,x,58.4
COC(C[C@H]1O[C@H]1[C@H](O)[C@@H](C)OCc1ccccc1)OC,n,n,n,n,n,n
Cc1nn(Cc2ccccc2Cl)c(C)c1NC(=O)CCCn1nc([N+](=O)[O-])c(Cl)c1C,n,n,n,x,n,71
O=C(c1ccc2c(c1)OCO2)C1CCCN(Cc2cccc(C(F)(F)F)c2)C1 (centres undefined),n,n,n,n,n,n
CCCOc1ccc(N2C(=O)CC(N(CCc3ccc(OC)c(OC)c3)C(=S)Nc3ccccc3)C2=O)cc1 (centres undefined),n,x,x,x,n,63.7
CC(C)Cc1ccc(CN2CCC(n3nccc3NC(=O)C3CCCC3)CC2)cc1,n,n,n,n,n,59
Cc1nnc(NC(=O)CN2CCN(Cc3ccccc3Cl)CC2)s1,n,n,n,n,n,n
C=CCn1nc2n(c1=O)-c1ccccc1SC2,n,n,n,n,n,n
COc1ccc(-c2nc(N/N=C(\C)c3ccc(O)cc3)c3ccccc3n2)cc1,n,n,n,54.9,n,n
COc1ccc(NC(=O)CSCC(=O)NCc2cccc(C(F)(F)F)c2)cc1,n,n,n,n,n,x
Cc1cccc(NC(=O)CSc2nnc(CNC(=O)c3ccc(S(=O)(=O)N(C)C)cc3)n2-c2ccc(F)cc2)c1,n,n,n,x,n,n
COc1ccc(C(CC(=O)Nc2cc(OC)cc(OC)c2)n2cccc2)cc1 (centres undefined),n,n,n,x,n,56
CCCN(CCC)C(=O)c1cc([N+](=O)[O-])cc2c1-c1ccc([N+](=O)[O-])cc1C2=C(C#N)C#N,x,n,n,x,n,80
Cc1ccc(/C(O)=C2\C(=O)C(=O)N(CCN(C)C)C2c2ccccc2F)cc1 (centres undefined),n,n,n,n,n,n
c1cncc(-c2nc(NCc3ccc4c(c3)OCO4)c3ccccc3n2)c1,n,n,n,n,n,69
Cc1ccc(-n2sc3ccccc3c2=O)cc1S(=O)(=O)N1CCCCC1,n,n,n,n,n,78
